Values after ≈ are worked out from the molar mass of the structure shown. Active and inactive are the calls of the source. The rule behind the calls is not given here.

In data set [1] the test system is Plasmodium falciparum. Kind of data set: Antiplasmodial activity against Plasmodium falciparum 3D7 incubated for 36 to 42 hrs by Giemsa staining method. The format is functional, organism-based. In outline:
(§1)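 In vitro maturation assay on the chloroquine-sensitive P. falciparum 3D7 strain.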

For data set [2], the system named is Staphylococcus aureus. Kind of data set: Antibacterial activity against Staphylococcus aureus ATCC 25923 incubated for 18 to 24 hrs followed by addition incubation for 18 to 24 hrs on MHA plates. Format: functional. In short, it runs like this: (§2)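 Read-out is the minimum bactericidal concentration (MBC), determined separately against Escherichia coli and Staphylococcus aureus.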

Data set [3] concerns Plasmodium falciparum. Kind of data set: Antiplasmodial activity against Plasmodium falciparum 3D7 up to 5092 ug/ml incubated for 36 to 42 hrs by Giemsa staining method. The format is functional, organism-based. To be noted: in the assay text read “5092 ng/ml” for “5092 ug/ml”. In outline: as §1
Data set [4] relates to Escherichia coli. The data set is described as follows: Antibacterial activity against Escherichia coli ATCC 25922 incubated for 18 to 24 hrs followed by addition incubation for 18 to 24 hrs on MHA plates. The format is functional. In short, it runs like this:
as §2

Data set [5] can be described thus: Iron chelation activity assessed as drug level causing 50% iron chelation at 20 to 500 ug/ml using FeCl2 and ferrozine. The format is physicochemical. The settings on record: for EC50: read-out: Activity. In short, it runs like this:
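The value is the concentration giving 50% chelation ability (50% CA), reported in mM.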

Data set [6] relates to Escherichia coli. The data set is described as follows: Antibacterial activity against Escherichia coli ATCC 25922 up to 1024 ug/ml incubated for 18 to 24 hrs followed by addition incubation for 18 to 24 hrs on MHA plates. Format: functional, organism-based. In outline:
as §2

Data set [7] has as its system Staphylococcus aureus. The data set is described as follows: Antibacterial activity against Staphylococcus aureus ATCC 25923 up to 1024 ug/ml incubated for 18 to 24 hrs followed by addition incubation for 18 to 24 hrs on MHA plates. Format: functional, organism-based. In short, it runs like this:
as §2

Data set [8] is described as follows: Iron chelation activity at 500 ug/ml using FeCl2 and ferrozine. The format is physicochemical.
The mark [9] stands for this setting: Plasmodium falciparum, 3D7, read-out: IC50.

`O=c1c(-c2cccc3ccccc23)c(O)c2ccccc2n1O`: in data set [1], the IC50 entry was “Not Active”. Also, the MBC in data set [2] worked out at 1.7 mM (≈ 516 µg/mL). Further, the result in data set [3] and in data set [6] was inactive. Further, in data set [4], the MBC result is “inactive”. The EC50 in data set [5] was determined as 280 µM.
Consider `Cc1ccccc1-c1cc2c(F)cccc2n(O)c1=O`, for which the IC50 in data set [1] (setting [9]) is 5 µM. Also, the MBC entry in data set [2] and in data set [4] was “inactive” in each case. For the same molecule, the outcome in data set [7] and in data set [6] was inactive. Besides, the EC50 in data set [5] stood at 280 µM.
For the molecule `O=c1c(-c2cccc3ccccc23)cc2cc(F)ccc2n1O`, the IC50 in data set [1] (setting [9]) is 1.1 µM. Also, the MBC result in data set [2] and in data set [4] was “inactive” throughout. Besides, the result in data set [7] and in data set [6] was inactive. The EC50 in data set [5] came out at 240 µM.
Consider `COc1cc2cc(-c3ccccc3C)c(=O)n(O)c2cc1OC`, for which the IC50 in data set [1] (setting [9]) stood at 5.5 µM. Besides, the MBC entry in data set [2] and in data set [4] was “inactive” in each case. Further, the result in data set [7] and in data set [6] was inactive.
In the case of `O=c1[nH]c2ccccc2cc1-c1cccc2ccccc12`, the Activity entry in data set [8] and in data set [5] was “Not Active” each time. The IC50 result in data set [1] was “Not Active”. Also, the MBC entry in data set [2] and in data set [4] was “inactive” each time. In addition, the result in data set [7], in data set [3] and in data set [6] was inactive.
Consider `Cc1ccccc1-c1c(O)c2ccccc2n(O)c1=O`, for which the IC50 entry in data set [1] is “Not Active”. Further, the MBC entry in data set [2] and in data set [4] was “inactive” in each case. In addition, the result in data set [7], in data set [3] and in data set [6] was inactive.
On to `Cc1ccccc1-c1cc2ccccc2n(O)c1=O`, for which, in data set [1] (setting [9]), the IC50 came to 3 µM. The molecule further gave an MBC in data set [2] of 4.1 mM (≈ 1030 µg/mL). Besides, the MBC result in data set [4] is “inactive”. The result in data set [6] was inactive.
For `Cc1ccccc1-c1cc2cc(O)ccc2n(O)c1=O`, the IC50 in data set [1] (setting [9]) worked out at 3.5 µM. In addition, the MBC is 3.8 mM (≈ 1020 µg/mL) in data set [2] and 1.9 mM (≈ 508 µg/mL) in data set [4].
Consider `O=c1c(-c2ccc3ccccc3c2)cc2ccccc2n1O`, for which, in data set [1] (setting [9]), the IC50 was 2.9 µM. For the same molecule, the MBC in data set [2] amounted to 3.6 mM (≈ 1030 µg/mL). The MBC entry in data set [4] was “inactive”. Also, the outcome in data set [6] was inactive.
As for `O=c1c(-c2cccc3ccccc23)cc2c(F)cccc2n1O`, the IC50 in data set [1] (setting [9]) was found to be 1.4 µM. Moreover, the MBC result in data set [2] and in data set [4] was “inactive” throughout. The outcome in data set [7] and in data set [6] was inactive. For the same molecule, the EC50 in data set [5] amounted to 240 µM.
Turning to `O=c1c(-c2cccc3ccccc23)cc2ccccc2n1O`, in data set [1] (setting [9]), the IC50 was 2.6 µM. The MBC entry in data set [2] and in data set [4] was “inactive” throughout. Further, the result in data set [7] and in data set [6] was inactive.
For the molecule `COc1cc2cc(-c3cccc4ccccc34)c(=O)n(O)c2cc1OC`, the IC50 in data set [1] (setting [9]) worked out at 5 µM. Also, the MBC result in data set [2] and in data set [4] was “inactive” throughout. The result in data set [7] and in data set [6] was inactive.
For `Cc1ccccc1-c1cc2cc3c(cc2n(O)c1=O)OCO3`, in data set [1] (setting [9]), the IC50 is 4.6 µM. The MBC entry in data set [2] and in data set [4] was “inactive” throughout. The outcome in data set [7] and in data set [6] was inactive.
With `O=c1c(-c2ccccc2)cc2ccccc2n1O`, the IC50 in data set [1] (setting [9]) came out at 14 µM. Moreover, the MBC result in data set [2] and in data set [4] was “inactive” each time. The result in data set [7] and in data set [6] was inactive.
Take `COc1ccc2c(c1)cc(-c1ccccc1C)c(=O)n2O`: the IC50 in data set [1] (setting [9]) stood at 1.3 µM. Moreover, in data set [2], the MBC was determined as 3.6 mM (≈ 1010 µg/mL). In addition, the MBC result in data set [4] is “inactive”. Also, the EC50 in data set [5] is 280 µM. Also, the outcome in data set [6] was inactive.
As to `O=c1c(-c2cccc3ccccc23)cc2c3c(ccc2n1O)OCO3`, the IC50 in data set [1] (setting [9]) came out at 1.9 µM. Also, the MBC in data set [2] is 3.1 mM (≈ 1030 µg/mL). Moreover, the MBC entry in data set [4] is “inactive”. For the same molecule, the result in data set [6] was inactive.
Regarding `C=C[C@]1(C)C[C@H](C)C[C@H](C)[C@H]1c1c(O)ccn(O)c1=O`, the IC50 in data set [1] (setting [9]) was 0.8 µM.
For the molecule `O=c1c(-c2cccc3ccccc23)cc2cc(O)ccc2n1O`, in data set [1] (setting [9]), the IC50 came out at 2.5 µM. Besides, the MBC result in data set [2] was “inactive”. Moreover, the outcome in data set [7] was inactive. Besides, the MBC in data set [4] is 3.4 mM (≈ 1030 µg/mL).
As for `O=c1c(-c2ccccc2)c(O)c2ccccc2n1O`, the IC50 entry in data set [1] is “Not Active”. The MBC entry in data set [2] was “inactive”. Besides, the result in data set [7] and in data set [3] was inactive. This molecule returned an MBC in data set [4] of 4 mM (≈ 1010 µg/mL).
On to `O=c1c(-c2cccc3ccccc23)cc2cc3c(cc2n1O)OCO3`, for which, in data set [1] (setting [9]), the IC50 is 4.2 µM. In addition, the MBC entry in data set [2] and in data set [4] was “inactive” throughout. Besides, the outcome in data set [7] and in data set [6] was inactive.
Turning to `Cc1ccccc1-c1cc2c3c(ccc2n(O)c1=O)OCO3`, the IC50 in data set [1] (setting [9]) came out at 3.6 µM. For the same molecule, the MBC result in data set [2] and in data set [4] was “inactive” throughout. Moreover, the outcome in data set [7] and in data set [6] was inactive.
In the case of `COc1ccccc1-c1c(O)c2ccccc2n(O)c1=O`, the IC50 result in data set [1] is reported as “Not Active”. Moreover, the MBC entry in data set [2] and in data set [4] was “inactive” throughout. For the same molecule, the outcome in data set [7], in data set [3] and in data set [6] was inactive.
As to `Cc1ccccc1-c1cc2cc(F)ccc2n(O)c1=O`, in data set [1] (setting [9]), the IC50 stood at 4.8 µM. Also, the MBC entry in data set [2] and in data set [4] was “inactive” throughout. Besides, the result in data set [7] and in data set [6] was inactive. The EC50 in data set [5] stood at 290 µM.
For `COc1ccc2c(c1)cc(-c1cccc3ccccc13)c(=O)n2O`, in data set [1] (setting [9]), the IC50 was 1.3 µM. Moreover, the MBC result in data set [2] and in data set [4] was “inactive” throughout. The result in data set [7] and in data set [6] was inactive. Moreover, in data set [5], the EC50 was found to be 250 µM.
In the case of `COc1ccccc1-c1cc2ccccc2n(O)c1=O`, in data set [1] (setting [9]), the IC50 worked out at 7.6 µM. For the same molecule, the figures for the MBC in data set [2] and in data set [4] were 3.8 mM (≈ 1020 µg/mL) and 1.9 mM (≈ 508 µg/mL), respectively.
Regarding `O=c1c(-c2ccc3ccccc3c2)c(O)c2ccccc2n1O`, in data set [1], the IC50 result is reported as “Not Active”. The MBC result in data set [2] and in data set [4] was “inactive” each time. The result in data set [7], in data set [3] and in data set [6] was inactive.
Regarding `O=c1c(-c2ccccc2C(F)(F)F)cc2ccccc2n1O`, in data set [1] (setting [9]), the IC50 came to 5.9 µM. The molecule further registered an MBC in data set [2] of 3.4 mM (≈ 1040 µg/mL). Besides, the MBC entry in data set [4] was “inactive”. Further, the result in data set [6] was inactive.
Consider `O=c1c(-c2ccccc2C(F)(F)F)c(O)c2ccccc2n1O`, for which, in data set [1], the IC50 entry is given as “Not Active”. Besides, the MBC entry in data set [2] and in data set [4] was “inactive” throughout. The result in data set [7], in data set [3] and in data set [6] was inactive.

Usually IC50 stands for the concentration that gives 50% inhibition. A word on the MBC: it is the lowest tested concentration that kills the bacteria rather than only halting them.

Source of the values: ChEMBL document CHEMBL3351258, “An amidation/cyclization approach to the synthesis of N-hydroxyquinolinones and their biological evaluation as potential anti-plasmodial, anti-bacterial, and iron(II)-chelating agents” (Bioorg Med Chem Lett, 2015).
